Results on ten compounds are retold here after ChEMBL document CHEMBL1131508, “Spiro[1H-indene-1,4'-piperidine] derivatives as potent and selective non-peptide human somatostatin receptor subtype 2 (sst2) agonists” (J Med Chem, 1998).

Type in all cases: cell-based
The target of test [1] is Somatostatin receptor type 2 (Homo sapiens, UniProt P30874). Nature of the test: Binding affinity towards human sst2 receptor expressed in CHO-K1 cells. Summed up:
(§1)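 Competitive radioligand binding. Each point was run in triplicate, and each compound was tested in at least two separate experiments.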

In test [2] the target is Somatostatin receptor type 1 (Homo sapiens, UniProt P30872). The test is described as follows: Binding affinity towards human sst1 receptor expressed in CHO-K1 cells. In a few lines: as §1
Chain of Somatostatin receptor type 1 (P30872 whole entry): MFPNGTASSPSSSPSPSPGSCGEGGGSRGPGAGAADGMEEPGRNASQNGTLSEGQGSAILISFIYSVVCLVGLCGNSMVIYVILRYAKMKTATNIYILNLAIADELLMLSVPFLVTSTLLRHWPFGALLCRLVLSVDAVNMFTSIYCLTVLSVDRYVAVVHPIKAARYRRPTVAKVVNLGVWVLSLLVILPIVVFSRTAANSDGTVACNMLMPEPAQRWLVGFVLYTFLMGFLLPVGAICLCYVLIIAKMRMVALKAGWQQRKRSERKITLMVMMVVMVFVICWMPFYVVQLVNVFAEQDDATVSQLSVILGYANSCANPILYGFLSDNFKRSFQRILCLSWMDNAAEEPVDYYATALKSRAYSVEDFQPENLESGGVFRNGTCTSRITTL
Test [3] addresses Somatostatin receptor type 3 (Homo sapiens, UniProt P32745). The test is described as follows: Binding affinity towards human sst3 receptor expressed in CHO-K1 cells. In a few lines:
as §1

For test [4], the target named is Somatostatin receptor type 4 (Homo sapiens, UniProt P31391). The test is described as follows: Binding affinity towards human sst4 receptor expressed in CHO-K1 cells. Summed up:
as §1

Test [5] has as its target Somatostatin receptor type 5 (Homo sapiens, UniProt P35346). The test is described as follows: Binding affinity towards human sst5 receptor expressed in CHO-K1 cells. In a few lines: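 Radioligand was labelled SRIF28. Points were run in triplicate, with at least two independent experiments per compound.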

The structures appear in SMILES notation. Bounds are passed on as bounds.

Chain of Somatostatin receptor type 4 (P31391 whole entry): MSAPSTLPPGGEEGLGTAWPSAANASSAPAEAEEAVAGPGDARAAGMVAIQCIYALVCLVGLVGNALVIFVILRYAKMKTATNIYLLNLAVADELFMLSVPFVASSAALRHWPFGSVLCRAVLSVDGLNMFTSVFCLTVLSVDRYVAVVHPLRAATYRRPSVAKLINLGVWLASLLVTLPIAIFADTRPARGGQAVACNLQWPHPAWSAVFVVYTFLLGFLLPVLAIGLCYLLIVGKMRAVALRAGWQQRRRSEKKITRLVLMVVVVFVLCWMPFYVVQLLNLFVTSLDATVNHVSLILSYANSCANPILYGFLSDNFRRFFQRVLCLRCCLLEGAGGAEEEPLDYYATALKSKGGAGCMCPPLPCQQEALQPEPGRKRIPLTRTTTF
Chain of Somatostatin receptor type 2 (P30874 whole entry): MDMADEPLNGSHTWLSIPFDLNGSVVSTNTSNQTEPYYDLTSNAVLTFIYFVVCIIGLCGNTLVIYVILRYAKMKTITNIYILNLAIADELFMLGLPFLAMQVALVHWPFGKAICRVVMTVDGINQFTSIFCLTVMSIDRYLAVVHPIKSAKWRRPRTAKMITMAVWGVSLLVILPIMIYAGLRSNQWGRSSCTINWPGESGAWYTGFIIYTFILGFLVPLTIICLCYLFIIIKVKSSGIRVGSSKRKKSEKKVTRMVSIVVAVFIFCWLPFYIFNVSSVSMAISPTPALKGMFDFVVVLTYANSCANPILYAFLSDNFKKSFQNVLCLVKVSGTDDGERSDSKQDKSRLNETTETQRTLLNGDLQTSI
Chain of Somatostatin receptor type 3 (P32745 whole entry): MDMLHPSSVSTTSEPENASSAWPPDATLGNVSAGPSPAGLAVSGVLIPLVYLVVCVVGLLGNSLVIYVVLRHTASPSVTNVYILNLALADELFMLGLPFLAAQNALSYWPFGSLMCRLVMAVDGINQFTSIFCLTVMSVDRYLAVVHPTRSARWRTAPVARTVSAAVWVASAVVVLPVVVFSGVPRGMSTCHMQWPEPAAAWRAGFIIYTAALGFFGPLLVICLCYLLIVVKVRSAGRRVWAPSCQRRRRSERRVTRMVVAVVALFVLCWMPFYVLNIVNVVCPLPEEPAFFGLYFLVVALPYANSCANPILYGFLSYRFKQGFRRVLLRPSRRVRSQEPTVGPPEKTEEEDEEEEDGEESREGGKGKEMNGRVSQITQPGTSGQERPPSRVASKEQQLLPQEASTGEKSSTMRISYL
Chain of Somatostatin receptor type 5 (P35346 whole entry): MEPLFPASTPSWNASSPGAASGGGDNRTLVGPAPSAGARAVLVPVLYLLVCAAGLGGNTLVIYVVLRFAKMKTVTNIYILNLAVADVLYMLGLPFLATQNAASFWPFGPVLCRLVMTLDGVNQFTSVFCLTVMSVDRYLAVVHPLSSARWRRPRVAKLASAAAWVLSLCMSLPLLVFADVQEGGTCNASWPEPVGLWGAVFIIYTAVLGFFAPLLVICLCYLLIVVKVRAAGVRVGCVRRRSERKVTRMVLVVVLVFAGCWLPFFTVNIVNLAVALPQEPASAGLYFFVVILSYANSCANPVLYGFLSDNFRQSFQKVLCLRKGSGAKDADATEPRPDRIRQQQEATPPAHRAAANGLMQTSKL

The term Ki denotes a measure of affinity in units of concentration, obtained from inhibition or displacement. Low readings indicate tighter binding, high ones weaker binding. Consider `NCCCCCCNC(=O)[C@H](Cc1c[nH]c2ccccc12)NC(=O)N1CCC2(C=Cc3ccccc32)CC1`, for which the affinity in test [1], expressed as Ki, was 225 nM.

For `C[C@@H](O)[C@@H]1NC(=O)[C@H](Cc2ccccc2)NC(=O)[C@@H]2CCCN2C(=O)[C@H](Cc2ccc(O)cc2)NC(=O)[C@@H](Cc2c[nH]c3ccccc23)NC(=O)[C@H](CCCCN)NC1=O` (stereo in doubt), the inhibitory constant (Ki) in test [1] is 0.5 nM.

For `NC[C@H]1CCC[C@@H](CNC(=O)[C@H](Cc2c[nH]c3ccccc23)NC(=O)N2CCC3(C=Cc4ccccc43)CC2)C1`, the Ki was found to be 20 nM in test [1]; 2430 nM in test [2]; 3690 nM in test [3]; 2180 nM in test [4]; 3320 nM in test [5].

In test [1], `NCCCCC(NC(=O)[C@@H](Cc1c[nH]c2ccccc12)NC(=O)N1CCC2(C=Cc3ccccc32)CC1)C(N)=O` (some centres undefined) returned a Ki of 53 nM.

Take `NCCCCC(NC(=O)[C@H](Cc1c[nH]c2ccccc12)NC(=O)N1CCC2(C=Cc3ccccc32)CC1)C(=O)O` (some centres undefined): in test [1], the Ki was determined as 1110 nM.

Regarding `NCC1CCCC(CNC(=O)[C@H](Cc2c[nH]c3ccccc23)NC(=O)N2CCC3(C=Cc4ccccc43)CC2)C1` (some centres undefined), the Ki was 4 nM in test [1]; 537 nM in test [2]; 3610 nM in test [3]; 2480 nM in test [4]; 5020 nM in test [5].

In turn, `NCCCNC(=O)[C@H](Cc1c[nH]c2ccccc12)NC(=O)N1CCC2(C=Cc3ccccc32)CC1` came in with a Ki in test [1] of 815 nM.

For `NCCCCCNC(=O)[C@@H](Cc1c[nH]c2ccccc12)NC(=O)N1CCC2(C=Cc3ccccc32)CC1`, the Ki in test [1] is 46 nM; in test [2] it was 5380 nM; in test [3], 2570 nM; in test [4] it was 6840 nM; in test [5], greater than 10000 nM.

On to `NC[C@@H]1CCC[C@H](CNC(=O)[C@H](Cc2c[nH]c3ccccc23)NC(=O)N2CCC3(C=Cc4ccccc43)CC2)C1`, for which the Ki in test [1] stood at 1.6 nM; in test [2], 1740 nM; in test [3] it was 2950 nM; in test [4] it was 2000 nM; in test [5], 4470 nM.

Consider `NCCCCNC(=O)C(Cc1c[nH]c2ccccc12)NC(=O)N1CCC2(C=Cc3ccccc32)CC1` (centres undefined), for which the Ki was 4260 nM in test [2], 5690 nM in test [3], greater than 10000 nM in test [4] and greater than 10000 nM in test [5].
